Experimental data from the EternaBench riboswitch data.

Tested on: MS2 coat protein
Experiment: apparent Kd, MS2 coat protein; higher = weaker binding; RNA-MaP array; theophylline 2 mM where present
Method in brief: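 Designs were transcribed by stalled E. coli RNA polymerase on Illumina sequencing-chip clusters. They were titrated with SNAP-549-labelled MS2 coat protein from 0.7 or 1.5 nM, doubling to 3 µM, without and then with constant ligand. Buffer: 100 mM Tris-HCl pH 7.5, 80 mM KCl, 4 mM MgCl2, BSA, DTT, yeast tRNA, Tween-20. Green signal was normalised to red-channel RNA signal and control-cluster median Fmax. Apparent Kd is the median of filtered per-cluster binding-curve fits.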

[1] = designed as: ON switch for theophylline, no ligand
[2] = ligand present: theophylline, designed as: ON switch for theophylline
[3] = designed as: OFF switch for theophylline, no ligand
[4] = ligand present: theophylline, designed as: OFF switch for theophylline

ACUUUGUCGGGUGAUACCAGCCUCGGCACAUCUCGUGCCGAACAUGAGGAUCACCCAUGUGGCCCUUGGCAGCACAUGACAACUC
apparent Kd [1]: 375 nM | apparent Kd [2]: 67 nM

GAUGAACUAUAUGAUACCAGACAACAUGAGGAUCACCCAUGUGAAUGUCGUCCUCUGCCUGUCCCUUGGCAGCGUAUAGUUUAUC
apparent Kd [3]: 29.6 nM | apparent Kd [4]: 177 nM

ACAUGAGGAUCACCCAUGUCUGCCACUGAUACCAGCGGAAGCCAACGCCCUUGGCAGCAGAACAUGAGGAUCACCCAUGUAGGCA
apparent Kd [1]: 308 nM | apparent Kd [2]: 169 nM

AGCUCAUAGAGUGAUACCAGACUACAUGAGGAUCACCCAUGUUACUUUUAAAUAUCAUUUGUCCCUUGGCAGCACAUGAAGAGCA
apparent Kd [3]: 13.6 nM | apparent Kd [4]: 12.7 nM

ACAUCCAGGUUAAUCGUGGGCAUACUCGAUACCAGUAUUUUAAUCUACCCUUGGCAGCGACAUGAGGAUCACCCAUGUGCGAUGA
apparent Kd [3]: 12.4 nM | apparent Kd [4]: 19.3 nM

AGCAUUGUAACAGAUACCAGACUUUUAAUGCCUCUAAUUACAUGAGGAUCACCCAUGUUUGUCCCUUGGCAGCUGUUAUGAUGCA
apparent Kd [3]: 119 nM | apparent Kd [4]: 226 nM

UAUACAUGAGGAUCACCCAUGUGCCAUGAUACCAGACAUGAAAAUGUCCCUUGGCAGCAUGGGAAAUGUAUAGCGGGAAACCCGA
apparent Kd [1]: 72.6 nM | apparent Kd [2]: 704 nM

AUGCAGGGCAACAGCCACUGUCACGGUGAUACCAGUACCCGUGCGUACCCUUGGCAGCAUCGUGGUACAUGAGGAUCACCCAUGU
apparent Kd [1]: 271 nM | apparent Kd [2]: 180 nM

AGCCUAUUACAUGAGGAUCACCCAUGUGAUACCAGUCAGGAAACUGACCCUUGGCAGCGCAUGAGGAUCACCCAUGCGCUAGGCA
apparent Kd [3]: 10.1 nM | apparent Kd [4]: 10.2 nM

UGACAUUGCUCAGAUACCAGACAUGAGGAUCACCCAUGUGCCAAAUAAACGUACAUAAAUGUCCCUUGGCAGCUGAGCAAUGUCU
apparent Kd [3]: 57.5 nM | apparent Kd [4]: 890 nM

AGAACAAAACUAAAUAAACAACUGGGUGAUACCAGCACAUGUGCGUGCCCUUGGCAGCAUCCGGCCACAUGAGGAUCACCCAUGU
apparent Kd [1]: 74 nM | apparent Kd [2]: 155 nM

ACAUCCAGAUUAAUCGUGGGCAUACUCGAUACCAGUAUUUUAACCUACCCUUGGCAGCGACAUGAGGAUCACCCAUGUGAGAUGA
apparent Kd [3]: 22.8 nM | apparent Kd [4]: 30 nM

GAUGAACUAUAUGAUACCAGACAACAUGAGGAUCACCCAUGUGUAUGUCGUCCUCUGCCUGUCCCUUGGCAGCGUAUAGUUUAUC
apparent Kd [3]: 32.4 nM | apparent Kd [4]: 193 nM

AGUACUCGAACGGAUACCAGCCGGACAUGAGGAUCACCCAUGUCCUACCAAUGUUCGGUUGGCCCUUGGCAGCCGUUCGUGUACA
apparent Kd [1]: 588 nM | apparent Kd [2]: 35.2 nM

AGUGUAUCCAUCGAUACCAGCCACCACCGAUAGACCACAUGAGGAUCACCCAUGUUGGGUGGCCCUUGGCAGCGGUGGCUGUGUA
apparent Kd [1]: 287 nM | apparent Kd [2]: 1190 nM

UUUACAUGAGGAUCACCCAUGUGCCAUGAUACCAGACAUGAAAAUGUCCCUUGGCAGCAUGAGUGAUUCAUCCGAAAGGAUGUUU
apparent Kd [1]: 121 nM | apparent Kd [2]: 673 nM

CCUCGACAUGAGGAUCACCCAUGUAGAGAUACCAGCCUGUGAGAUGGCCCUUGGCAGCUCAUAUAGGGUACAGGAGUCGUUUUGA
apparent Kd [3]: 23.2 nM | apparent Kd [4]: 85.1 nM

AUAAGUAAUGUUUCGUGUAUUAUUACAGAUACCAGACUAUACGUUGUCCCUUGGCAGCUGGAUUACAUGAGGAUCACCCAUGUUG
apparent Kd [3]: 15.8 nM | apparent Kd [4]: 27.5 nM

UUUGAUAGGACAGAUACCAGCGUGUUGUUGAACAUGAGGAUCACCCAUGUAGUGAUCGAGCGCCCUUGGCAGCUGGUUUGUUAGG
apparent Kd [1]: 382 nM | apparent Kd [2]: 306 nM

UACAUGAGGAUCACCCAUGUAUGAAUGGAUACCAGAUAAAAUAAGGUCCCUUGGCAGCUAGUGAAUCGAGGGUGGGUAUCAUGAU
apparent Kd [3]: 11.2 nM | apparent Kd [4]: 10.3 nM

GUGGAGACACGAGAUACCAGUCUCUAUAACAUGAGGAUCACCCAUGUAAUGCUCCUCAGGGACCCUUGGCAGCUCAGUAUGAUGA
apparent Kd [3]: 32.9 nM | apparent Kd [4]: 134 nM

GAGGGUGAAUCUCUGGUCCGUUUGACGGAUACCAGCGAGAGGUAUCGCCCUUGGCAGCCGACGACAUGAGGAUCACCCAUGUUAA
apparent Kd [3]: 17.9 nM | apparent Kd [4]: 109 nM

AUUAUCAUGGUCAUUUAUAUUUCGUCAGAUACCAGACUAGAUAUAGUCCCUUGGCAGCUGUUACAUGAGGAUCACCCAUGUUAUU
apparent Kd [3]: 124 nM | apparent Kd [4]: 46.6 nM

CAUGGGUGGUAUCACCCAUCCAUAGGUGAUACCAGCAUCGAAAGAUGCCCUUGGCAGCACCAACAUGAGGAUCACCCAUGUAAUA
apparent Kd [1]: 264 nM | apparent Kd [2]: 202 nM

GCACCAGGUACGGAUACCAGCUAUAGGCCCAAUGGGCGACAUGAGGAUCACCCAUGUAAUGGCCCUUGGCAGCUGUACCUGGUGC
apparent Kd [1]: 88.3 nM | apparent Kd [2]: 13.7 nM
